This passage reports ED50, LD50 and minimal effective dose results from ChEMBL document CHEMBL1124408, “3-aminopyridazine derivatives with atypical antidepressant, serotonergic, and dopaminergic activities” (J Med Chem, 1989).

A word on the ED50: it is the dose that gives a 50% effect, or the effect in half of the subjects. For orientation: LD50 means the dose at which mortality reaches 50%. Lower therefore signals greater toxicity.

For data set [1], the system named is Mus musculus. Description: Serotonergic activity was determined by measuring the potentiation of 5-hydroxytryptophan in mice upon ip administration. In kind it is functional. The essentials: (§1)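 Drug was injected ip in distilled water/gum tragacanth to female CD1 mice (18-22 g) at multiple doses (7-20 mice/dose), 30 min before a threshold dose of L-5-HTP (200 mg/kg ip). Mice were held singly in small cages, and tremor was scored all-or-none over the 20 min after L-5-HTP.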

Data set [2] deals with Mus musculus. Description: Antidepressant activity against reserpine induced ptosis in mice after intraperitoneal administration. The following applies: ip. It counts as functional. Summed up: (§2)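 Female CD1 mice (18-22 g) received the drug in distilled water/gum tragacanth ip at multiple doses (7-20 mice/dose), given together with reserpine (2 mg/kg iv). One hour later, palpebral ptosis (half or more of the lid closed) was scored all-or-none. Screening dose was at most 50% of the seizure threshold dose.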

The nature of data set [3]: Acute toxicity in mice after intraperitoneal administration. Particulars: mouse, in vivo, ip, LD50.
The subject of data set [4] is Mus musculus. Description: Ability to modify turning behavior of mice after intraperitoneal administration. In kind it is functional. The following applies: ip, read-out: MED. Summed up:
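Female CD1 mice (25-30 g) were lesioned by stereotaxic injection of 6-OHDA (10 μg in 1 μL saline with 1 mg/mL ascorbic acid) into the right striatum under pentobarbitone (60 mg/kg ip). Seven days later, drug in distilled water/gum tragacanth was given ip at multiple doses (7-20 mice/dose). Ipsilateral turns were counted for 2 min starting 30 min post-dose.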

In data set [5] the test system is Mus musculus. Description: Compound was tested for antidepressant activity against reserpine induced ptosis in mice after intraperitoneal administration.; value ranges from 31-38. It counts as functional. Particulars: ip. The essentials:
as §2

The subject of data set [6] is Mus musculus. Description: Compound was tested for antidepressant activity against reserpine induced ptosis in mice after intraperitoneal administration.; value ranges from 11-34. It counts as functional. Particulars: ip. The essentials:
as §2

In data set [7] the test system is Mus musculus. The data set is described as follows: Serotonergic activity by measuring the potentiation of 5-hydroxy tryptophan in mice upon ip administration; value ranges from 4.9-6.7. It counts as functional. Summed up:
as §1

For data set [8], the system named is Mus musculus. Description: Compound was tested for antidepressant activity against reserpine induced ptosis in mice after intraperitoneal administration.; value ranges from 4.0-5.7. In kind it is functional. The following applies: ip. The essentials:
as §2

Data set [9] relates to Mus musculus. The data set is described as follows: Serotonergic activity by measuring the potentiation of 5-hydroxy tryptophan in mice upon ip administration; value ranges from 3.8-4.9. In kind it is functional. The essentials:
as §1

The test system of data set [10] is Mus musculus. Description: Compound was tested for antidepressant activity against reserpine induced ptosis in mice after intraperitoneal administration; value ranges from 1.8-4.1. In kind it is functional. Particulars: ip. The essentials:
as §2

The test system of data set [11] is Mus musculus. The data set is described as follows: Serotonergic activity by measuring the potentiation of 5-hydroxy tryptophan in mice upon ip administration; value ranges from 3-7.9. It counts as functional. The essentials: as §1

Consider `Cc1cc(Cc2ccccc2)nnc1NCCN1CCOCC1`, for which the ED50 with Mus musculus [1] and with Mus musculus [2] was over 10 mg/kg each time. This compound also showed an LD50 in data set [3] of 30 mg/kg. The minimal effective dose in the data set on Mus musculus [4] worked out at 2 mg/kg.

For the compound `Cc1cc(-c2ccccc2)nnc1NC(C)CN` (stereo not given), the ED50 in the data set on Mus musculus [1] was over 30 mg/kg; in the data set with Mus musculus [5], 34 mg/kg. In addition, in data set [3], the 50% lethal dose (LD50) is over 200 mg/kg. Moreover, the minimal effective dose in the data set with Mus musculus [4] was 2 mg/kg.

Consider `c1ccc(-c2cc(Cc3ccc4ccccc4c3)c(NCCN3CCOCC3)nn2)cc1`, for which the 50% effective dose (ED50) in the data set with Mus musculus [1] is over 100 mg/kg; in the data set with Mus musculus [2] it was over 50 mg/kg. Also, in [3], the LD50 was determined as 275 mg/kg. The minimal effective dose with Mus musculus [4] turned out to be 2 mg/kg.

In the case of `COc1ccccc1-c1cc(C)c(NCCN2CCOCC2)nn1`, the ED50 in the data set on Mus musculus [1] and in the data set with Mus musculus [2] was over 10 mg/kg in each case. The compound also gave a 50% lethal dose (LD50) in data set [3] of 40 mg/kg. Besides, in the data set on Mus musculus [4], the minimal effective dose was found to be 0.5 mg/kg.

`Cc1cc(-c2ccccc2)nnc1NCCN1CCOCC1C` (stereo not given): the results for the 50% effective dose (ED50) with Mus musculus [1] and in the data set with Mus musculus [6] were 30 mg/kg and 20 mg/kg, respectively. In data set [3], the median lethal dose (LD50) was determined as 110 mg/kg. Also, the minimal effective dose with Mus musculus [4] is over 2 mg/kg.

Consider `Cc1cc(-c2ccc(Cl)cc2)nnc1NCCN1CCOCC1`, for which the figures for the ED50 in the data set on Mus musculus [2] and with Mus musculus [7] were over 10 mg/kg and 5.8 mg/kg, respectively. The same compound came in with an LD50 in data set [3] of 62 mg/kg. For the same compound, the minimal effective dose in the data set with Mus musculus [4] is over 2 mg/kg.

As to `CCOC(=O)c1cc(-c2ccccc2)nnc1NCCN1CCOCC1`, the median effective dose (ED50) with Mus musculus [2] was over 50 mg/kg. Besides, the LD50 in data set [3] is 180 mg/kg. In the data set with Mus musculus [4], the minimal effective dose amounted to 0.5 mg/kg.

As to `c1ccc(Cc2cc(-c3ccccc3)nnc2NCCN2CCOCC2)cc1`, the ED50 with Mus musculus [1] and with Mus musculus [2] was over 50 mg/kg throughout. This compound also yielded an LD50 in [3] of 131 mg/kg. For the same compound, the minimal effective dose in the data set with Mus musculus [4] came to 2 mg/kg.

Take `Cc1cc(-c2cccs2)nnc1NCCN1CCOCC1`: the median effective dose (ED50) in the data set on Mus musculus [8] came out at 4.8 mg/kg; with Mus musculus [9] it was 4.2 mg/kg. In data set [3], this compound yielded an LD50 of 59 mg/kg. Also, the minimal effective dose with Mus musculus [4] is over 10 mg/kg.

`Clc1ccc(Cc2cc(-c3ccccc3)nnc2NCCN2CCOCC2)cc1`: the ED50 in the data set on Mus musculus [1] and in the data set on Mus musculus [2] was over 30 mg/kg throughout. In addition, the LD50 in data set [3] came out at 180 mg/kg. Also, the minimal effective dose with Mus musculus [4] was determined as 10 mg/kg.

On to `Br.Br.Cc1cc(-c2cccc(O)c2)nnc1NCCN1CCOCC1`, for which the ED50 with Mus musculus [1] was over 30 mg/kg; with Mus musculus [2], over 50 mg/kg. For the same compound, the LD50 in data set [3] is over 200 mg/kg. For the same compound, the minimal effective dose with Mus musculus [4] was 10 mg/kg.

Turning to `COc1ccc(-c2cc(C)c(NCCN3CCOCC3)nn2)cc1`, the ED50 in the data set with Mus musculus [1] and in the data set on Mus musculus [2] was over 5 mg/kg throughout. In data set [3], this compound showed a 50% lethal dose (LD50) of 19 mg/kg. In addition, the minimal effective dose in the data set with Mus musculus [4] was over 2 mg/kg.

On to `Cc1cc(-c2ccccc2F)nnc1NCCN1CCOCC1`, for which the 50% effective dose (ED50) in the data set with Mus musculus [1] and in the data set with Mus musculus [2] was over 10 mg/kg in each case. In data set [3], the LD50 came out at 26 mg/kg. The minimal effective dose in the data set with Mus musculus [4] was 0.5 mg/kg.

`Cc1cc(-c2ccccc2)nnc1NCCN1CCCC1` yielded a median effective dose (ED50) in the data set on Mus musculus [2] of over 30 mg/kg. The same compound displayed a 50% lethal dose (LD50) in [3] of 70 mg/kg.

For `Cc1cc(-c2cccc(Cl)c2)nnc1NCCN1CCOCC1`, the 50% effective dose (ED50) in the data set on Mus musculus [1] and in the data set on Mus musculus [2] was over 10 mg/kg each time. Further, the 50% lethal dose (LD50) in data set [3] amounted to 21 mg/kg. In the data set on Mus musculus [4], the minimal effective dose was over 2 mg/kg.

Turning to `Cc1cc(-c2cccc3ccccc23)nnc1NCCN1CCOCC1`, the ED50 in the data set on Mus musculus [1] and in the data set on Mus musculus [2] was over 2.5 mg/kg each time. In [3], the LD50 was determined as 7 mg/kg. Also, the minimal effective dose in the data set on Mus musculus [4] is 0.01 mg/kg.

Regarding `Cc1cc(-c2ccccc2)nnc1NCCCN`, the 50% effective dose (ED50) in the data set with Mus musculus [1] is over 30 mg/kg; in the data set with Mus musculus [2] it was 50 mg/kg. For the same compound, the 50% lethal dose (LD50) in [3] was found to be 300 mg/kg. Moreover, the minimal effective dose in the data set on Mus musculus [4] came out at 0.1 mg/kg.

As for `CCCN(CCC)CCNc1nnc(-c2ccccc2)cc1C`, the ED50 with Mus musculus [1] and in the data set on Mus musculus [2] was over 30 mg/kg in each case. In data set [3], this compound had an LD50 of 76 mg/kg. Further, the minimal effective dose with Mus musculus [4] came to 2 mg/kg.

For the compound `Cc1ccccc1-c1cc(C)c(NCCN2CCOCC2)nn1`, the 50% effective dose (ED50) with Mus musculus [1] and with Mus musculus [2] was over 1 mg/kg throughout. The median lethal dose (LD50) in data set [3] was 5 mg/kg. The minimal effective dose in the data set with Mus musculus [4] was over 1 mg/kg.

Consider `CN(C)CCCN1c2ccccc2CCc2ccc(Cl)cc21` [CLOMIPRAMINE], for which the values for the ED50 with Mus musculus [10] and in the data set on Mus musculus [11] were 3.3 mg/kg and 4.8 mg/kg, respectively.
